Assays:
THP-1 = experiment: Cytotoxicity against human THP1 cells after 6 days by Alamar blue assay; type: cell-based; conditions: THP-1, 144 h
How it was run: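 THP-1 cells were grown in RPMI 1640 with 10% tetracycline-free FCS and 20 mM HEPES. They were seeded at 1 × 10^4 ml−1 across a range of compound concentrations and incubated 6 days at 37°C, 5% CO2.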

[1] = Therapeutic index, ratio of IC50 against human THP1 cells to IC50 against Trypanosoma brucei; type: cell-based, THP-1; conditions: read-out: Ratio IC50
How it was run: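 Index was calculated as THP-1 IC50 divided by T. brucei BSF IC50. THP-1 IC50 came from 6-day Alamar blue assays, and parasite IC50 from 3-day Alamar blue assays, both at 37°C.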

Trypanosoma brucei [2] = experiment: Antiparasitic activity against Trypanosoma brucei BSF after 3 days by Alamar blue assay; type: functional, organism-based; conditions: 72 h
How it was run: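 BSF trypomastigotes (MITat 427, clone 221a) were seeded at 1 × 10^3 ml−1 in modified Iscove's medium with tetracycline-free FCS, across a range of compound concentrations. Plates ran 3 days at 37°C, then Alamar blue was added for 16 h. Fluorescence was read at ex 530/em 585 nm and IC50 determined.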

Trypanosoma brucei [3] = conditions: 100 uM
Trypanosoma brucei [4] = test system: Trypanosoma brucei
Trypanosoma brucei [5] = test system: Trypanosoma brucei; remark: listed apart in the source
Trypanosoma brucei [6] = experiment: Antiparasitic activity against Trypanosoma brucei BSF overexpressing NTR gene after 3 days by Alamar blue assay; type: functional, organism-based; conditions: 72 h
How it was run: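 Parasite lines were heterozygous NTR+/− (kept on 2 μg ml−1 puromycin) or TbNTR-overexpressing (kept on 2.5 μg ml−1 hygromycin plus 1 μg ml−1 phleomycin). Tetracycline at 1 μg ml−1 was added for induction where appropriate. Cells were seeded at 1 × 10^3 ml−1 and grown 3 days at 37°C, followed by Alamar blue for 16 h. Fluorescence IC50s were compared with control cells.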

Structure (SMILES) | IC50 (THP-1) [µM] | selectivity ratio [1] | IC50 (Trypanosoma brucei [2]) [µM] | Vmax (Trypanosoma brucei [3]) [nmol/min] | Km (Trypanosoma brucei [4]) [µM] | kcat/Km (Trypanosoma brucei [5]) [M⁻¹ s⁻¹] | IC50 (Trypanosoma brucei [6]) [µM]
Cc1cc(COP(N)(=O)N(CCCl)CCCl)ccc1[N+](=O)[O-] (configuration not stated) | 64.8 | 36 | 1.8 |  |  |  | 
NP(=O)(OCc1ccc([N+](=O)[O-])cc1Cl)N(CCCl)CCCl (configuration not stated) | 10 |  | 0.008 |  |  |  | 
NP(=O)(OCc1ccc([N+](=O)[O-])cc1)N(CCCl)CCCl (configuration not stated) | 66 |  | 3.4 |  |  |  | 
NP(=O)(OCc1ccccc1[N+](=O)[O-])N(CCCl)CCCl (configuration not stated) | 64.8 | 36 | 1.8 |  |  |  | 
CC1CS(=O)(=O)CCN1/N=C/c1ccc([N+](=O)[O-])o1 (configuration not stated) [NIFURTIMOX] | 64.8 | 36 | 1.8 | 423 | 53.1 | 3.4 | 
CC(C)(C(=O)N[C@@H]1CCN[P@@](=O)(N(CCCl)CCCl)O1)c1ccccc1[N+](=O)[O-] | 64.8 | 36 | 1.8 |  |  |  | 
COc1cc(COP(N)(=O)N(CCCl)CCCl)ccc1[N+](=O)[O-] (configuration not stated) | 64.8 | 36 | 1.8 |  |  |  | 
O=[N+]([O-])c1ccc([C@@H]2CCN[P@](=O)(N(CCCl)CCCl)N2)cc1 | 64.8 | 36 | 1.8 |  |  |  | 
O=[N+]([O-])c1ccc([C@@H]2CCN[P@@](=O)(N(CCCl)CCCl)N2)cc1 | 64.8 | 36 | 1.8 |  |  |  | 
O=[N+]([O-])c1ccc([C@@H]2CCN[P@](=O)(N(CCCl)CCCl)O2)cc1 | 64.8 | 36 | 1.8 |  |  |  | 
NP(=O)(OCc1ccc([N+](=O)[O-])c(F)c1)N(CCCl)CCCl (configuration not stated) | 17.6 | 6 | 3.2 |  |  |  | 
NP(=O)(OCc1c(F)cc([N+](=O)[O-])cc1F)N(CCCl)CCCl (configuration not stated) | 6.9 |  | 0.007 |  |  |  | 
O=[N+]([O-])c1ccc([C@@H]2CCO[P@@](=O)(N(CCCl)CCCl)N2)cc1 | 64.8 | 36 | 1.8 |  |  |  | 
CC(OP(N)(=O)N(CCCl)CCCl)c1ccc([N+](=O)[O-])cc1 (configuration not stated) | 64.8 | 36 | 1.8 |  |  |  | 
O=[N+]([O-])c1ccc([C@@H]2CCN[P@@](=O)(N(CCCl)CCCl)O2)cc1 | 64.8 | 36 | 1.8 |  |  |  | 
COc1cc([N+](=O)[O-])ccc1COP(N)(=O)N(CCCl)CCCl (configuration not stated) | 33.5 | 28 | 1.2 |  |  |  | 
CC(C)(C(=O)N[C@@H]1CCN[P@](=O)(N(CCCl)CCCl)O1)c1ccccc1[N+](=O)[O-] | 64.8 | 36 | 1.8 |  |  |  | 
NP(=O)(OCc1ccc([N+](=O)[O-])cc1F)N(CCCl)CCCl (configuration not stated) | 20.3 |  | 0.268 |  |  |  | 
Nc1nc(N)nc(Nc2ccc([As]3SCC(CO)S3)cc2)n1 (configuration not stated) [MELARSOPROL] |  |  |  |  |  |  | 4
NP(=O)(OCc1cccc([N+](=O)[O-])c1)N(CCCl)CCCl (configuration not stated) | 64.8 | 36 | 1.8 |  |  |  | 
NP(=O)(OCc1ccc([N+](=O)[O-])cc1C(F)(F)F)N(CCCl)CCCl (configuration not stated) | 19 |  | 0.149 |  |  |  | 
O=[N+]([O-])c1ccc([C@@H]2CCO[P@](=O)(N(CCCl)CCCl)N2)cc1 | 64.8 | 36 | 1.8 |  |  |  | 

Reference: ChEMBL document CHEMBL1255389, “Exploiting the drug-activating properties of a novel trypanosomal nitroreductase” (Antimicrob Agents Chemother, 2010)
